Shown are actives, neighbours in structure and some others; about 3.8% of the full set was active somewhere.
ARNT TACC3 PPI – ARNT/TACC3 interaction disruption; Q9Y6A5; AlphaScreen His-ARNT PAS-B/GST-TACC3 binding, luminescence; TACC3 fragment carries E629A point mutation; inhibition, % at 9.99 µM; actives 0.66% (n = 390,000);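 active = mean inhibition of replicates at least 50% and at least half of replicates each reaching 50%; inconclusive = half or more replicates reach 50% but mean below 50%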;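 note: 0% = complete ARNT plus TACC3 wells and 100% = ARNT alone without TACC3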
FN deposit inh – fibronectin deposition inhibition | inhibition, % at 12.6 µM | AH1F fibroblasts, Alexa488-fibronectin deposition fluorescence, overnight | actives 0.086% (n = 350,000);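 active = mean inhibition across replicates of 30% or more, regardless of how many single replicates reach that level; inconclusive = mean under 30% yet at least half of replicates reach 30%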;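 note: positive control wells lacked labelled fibronectin entirely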
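Assay system: AH1F fibroblast monolayer, labelled fibronectin deposition. Amount: 10000 cells per well. Also added: labelled fibronectin 24 nM. Compound: single-point pinned compound. Incubation: cell attachment 1 h, compound and FN exposure overnight. Detection: fluorescence after three HBSS washes, excitation 485 nm, emission 525 nm. Read-out: inhibition of fibronectin deposition signal.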
DENV2 CPE rescue – inhibitors of DENV2 cytopathic effect | DENV2-infected cells, cytopathic effect rescue, plate reader | CPE inhibition, % at 9.99 µM | actives 1.7% (n = 350,000) | AID 651640; in the data active = CPE inhibition above about 20%, passing the limit was not always enough; inconclusive = no clear call, values can overlap the other calls; tested in BHK-21 cells;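 note: 0% = median of neutral control wells and 100% = median of positive control wells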
FGF22 binding-1 – FGF22 (human) thermal shift binding. recombinant FGF22 thermal shift, SYPRO orange fluorescence; percent of sucrose octasulfate shift, DMSO zero. AID 651658. actives 1.5% (n = 340,000). Q9HCT0. activity (Tm shift, normalised), % at 9.99 µM;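 active = mean Tm shift, scaled 0 neutral to 100 positive control, at about 1.3% or above, every replicate too, limit read from the data; inconclusive = no clear call, values can overlap the other calls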
Target sequence (Q9HCT0 whole entry, looked up): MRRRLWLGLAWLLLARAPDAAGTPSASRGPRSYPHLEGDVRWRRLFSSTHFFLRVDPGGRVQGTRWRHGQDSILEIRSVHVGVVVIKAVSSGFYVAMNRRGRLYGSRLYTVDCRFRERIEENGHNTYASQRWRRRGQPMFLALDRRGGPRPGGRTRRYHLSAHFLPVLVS
SIRT5 inh – blocks human SIRT5 desuccinylation of peptide. inhibition, % at 15 µM. actives 1.1% (n = 330,000). Q9NXA8. Purified SirT5, succinyl-peptide AMC, trypsin-coupled fluorescence; in the data active = inhibition above about 15%; inconclusive = no clear call, values can overlap the other calls
Target sequence (Q9NXA8 whole entry, looked up): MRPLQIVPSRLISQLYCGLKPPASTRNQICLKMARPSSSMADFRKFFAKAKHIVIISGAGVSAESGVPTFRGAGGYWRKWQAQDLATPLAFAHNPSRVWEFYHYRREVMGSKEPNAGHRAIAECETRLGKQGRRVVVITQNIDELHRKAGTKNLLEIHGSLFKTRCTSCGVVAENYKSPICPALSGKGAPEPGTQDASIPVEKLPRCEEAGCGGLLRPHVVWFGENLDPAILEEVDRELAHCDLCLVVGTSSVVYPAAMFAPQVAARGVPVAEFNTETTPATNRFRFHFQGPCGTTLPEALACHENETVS
Xi reactivation – activators of X-chromosome reactivation in mouse fibroblasts. XiGFP mouse fibroblasts, % GFP-positive cells imaging, 3 d; cells co-treated with 5-aza-dC sensitizer; scaled so ellipticine positive control = 100%. activation, % at 7.58 µM. actives 0.055% (n = 360,000);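 active = mean normalized replicate activation at least 10% and every replicate at or above 10%; inconclusive = only one of the two criteria met; inactive = mean below 10% and not all replicates reach 10%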;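 note: 0% = median of on-plate neutral control wells and 100% = ellipticine 6 µM median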
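Assay system: SV40-immortalized XiGFP fibroblast cells, line 68-5-11; buffer or medium: DMEM plus 5-aza-dC sensitizer; compound: one concentration, pinned; timing: compounds 3 days, fix/stain 15 min at room temperature; benchmarks: positive control ellipticine, 6 µM final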
FGF22 binding-2 – binds human FGF22 shifting its melting temperature | shares compounds with FGF22 binding-1 | recombinant FGF22 thermal shift, SYPRO orange fluorescence | thermal shift activity, °C (ΔTm) at 38 µM | actives 2% (n = 1,000) | AID 720646;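 active = fitted rise in melting shift crosses a set limit at or below the top valid dose tested; inconclusive = flat fit at mid-level activity, or a poor quality fit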
FGF22 TSA – FGF22 (human) binding by thermal shift. shares compounds with FGF22 binding-1. Thermal shift assay, SYPRO orange, melting temperature shift. Tm shift (activity), % at 38 µM. 50 tested, under 10 active;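 active = compounds whose fitted dose curve of melting temperature shift rises past a set threshold within the tested doses; inconclusive = flat curve at moderate activity, or poor curve fit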
TSA no protein – counter-screen for FGF22 binders: compound-only thermal shift, no protein | shares compounds with FGF22 binding-1 | compound-only SYPRO orange thermal shift counter-screen | AC50, µM (series often up to 38 µM) | actives 2% (n = 1,000) | AID 743019;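 active = rising signal whose fitted curve reaches the 0.54 level within the top valid dose, showing a melting point, actives reach about 13 µM in these data; inactive = the rest, including activity in the opposite direction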; note: value is where the raw curve crosses a fixed level and not half-maximal
Active calls of the source: *; i = inactive; ? = inconclusive; / = no result shown; [ ] = dose if it differs, or a comment.

SMILES | ARNT TACC3 PPI | FN deposit inh | DENV2 CPE rescue | FGF22 binding-1 | SIRT5 inh | Xi reactivation | FGF22 binding-2 | TSA no protein | others
CC(=O)C1=C(O)C(=O)N(c2ccc(S(=O)(=O)Nc3nccs3)cc2)C1c1ccc(F)cc1 (configuration not stated) | 0 | -4 | -2 | 1.7* | 4 | 0 | -0.031 | i
CC(=O)c1ccc(NC(=O)Nc2cccnc2)cc1 | -8 | 4 | 11 | 1.4* | 0 | 0 | -0.013 | i | FGF22 TSA=1
C[C@H]1CN([C@@H](C)CO)C(=O)c2cc(-c3ccc(C#N)cc3)cnc2O[C@@H]1CN(C)C(=O)c1cccnc1 | 0 | 5 | 0 | 0 | -1 | -1 | / | /
CCOc1ccc(NC(=O)CC2C(=O)N(c3ccc(OC)cc3)C(=S)N2Cc2ccccn2)cc1 (configuration not stated) | 10 | 2 | 0 | 2.0* | -5 | 0 | -0.19 | i
COc1ccc(S(=O)(=O)Nc2ccc3c(c2)CC(=O)N([C@H](C)CO)C[C@H](C)[C@H](CN(C)S(=O)(=O)c2ccccc2)O3)cc1 | 0 | / | 3 | 0 | / | -1 | / | /
C[C@H](CO)N1C[C@H](C)[C@H](CN(C)S(=O)(=O)c2ccc(Cl)cc2)Oc2ccc(NS(C)(=O)=O)cc2CC1=O | -24 | / | 0 | 0 | -2 | 0 | / | /
CO[C@@H]1CN(C)C(=O)c2ccc(NS(=O)(=O)c3ccccc3)cc2OC[C@@H](C)N(Cc2cccnc2)C[C@H]1C | -4 | 1 | -7 | 0 | 0 | 0 | / | /
COC(=O)C1=COC(OC2OC(CO)C(O)C(O)C2O)C2C(C)CC(=O)C12 (configuration not stated) | / | / | -6 | 0 | / | / | / | /
O=C(Cc1ccncc1)N[C@H]1CC[C@@H](CCn2cc(-c3ccccc3F)nn2)O[C@H]1CO | 11 | -25 | -1 | 0 | 0 | 0 | / | /
CCN1C(=O)C(CC(=O)Nc2ccc(F)cc2)N(Cc2ccc3c(c2)OCO3)C1=S (configuration not stated) | -16 | 2 | 7 | 2.9* | -1 | 0 | -0.21 | i | FGF22 TSA=0
Cn1c(=O)[nH]c(=O)c2c1nc(SCC(O)CO)n2CCCc1ccccc1 (configuration not stated) | -9 | -6 | 0 | 1.4* | -2 | 0 | 0.026 | i
O=[N+]([O-])c1ccc(Nc2ccccc2)nc1 | -2 | -1 | -1 | 1.4* | 3 | 0 | -0.016 | i
C[C@@H]1CN(C)C(=O)c2cccc(N)c2O[C@H]1CN(C)S(C)(=O)=O | / | 3 | / | / | / | 0 | / | /
CCCN1C[C@H](C)[C@H](OC)CN(C)C(=O)c2cc(NC(=O)c3cnccn3)ccc2OC[C@@H]1C | -10 | 4 | 1 | 1.4* | -11 | 0 | 0.099 | i
C[C@H]1CN([C@@H](C)CO)S(=O)(=O)c2ccc(C#Cc3ccccc3F)cc2O[C@H]1CN(C)C(=O)Cc1cccnc1 | 1 | 3 | -9 | 5.9* | 11 | 0 | 0.09[42 µM] | i
O=C(CN1CCOCC1)NCC[C@@H]1CC[C@@H](NS(=O)(=O)c2ccc(F)cc2)[C@@H](CO)O1 | -2 | / | 5 | 0 | -2 | 0 | / | /
CNC[C@H]1OCCCC[C@@H](C)Oc2ccc(NS(=O)(=O)c3c(C)noc3C)cc2C(=O)N([C@H](C)CO)C[C@H]1C | -19 | / | -12 | 0 | / | 0 | / | /
O=C(Nc1cccc(F)c1)Nc1cccc(Cl)c1 | -16 | 15 | 12 | 0 | -4 | 0 | / | /
OC[C@@H]1[C@@H](c2ccc(-c3cccnc3)cc2)[C@H]2CN(Cc3ccccn3)CCCCN12 | 16 | -10 | / | 1.3* | / | 0 | 0.051 | i
C[C@H]1CN([C@@H](C)CO)C(=O)c2cc(NC(=O)Cc3ccccc3)ccc2O[C@H]1CN(C)Cc1ccc2c(c1)OCO2 | -3 | -1 | ? | 3.0* | 2 | 0 | 0.23 | i
CC(C)CC(=O)n1sc(NC(=O)c2ccccc2)nc1=O | -2 | / | 15 | 2.5* | -3 | / | 0.022 | i
O=C(O)Cn1cc(/C=N/NC(=O)c2cc3cc(Br)ccc3o2)c2ccccc21 | 19 | 1 | -2 | 1.4* | 10 | 0 | -0.036 | i
O=C(C[C@H]1CC[C@H](NC(=O)Nc2cc(F)ccc2F)[C@@H](CO)O1)Nc1ccc(-c2ccccc2)cc1 | 10 | -22 | 18 | 1.6* | -2 | 0 | 0.078[42 µM] | i
CC1(C)CC[C@]2(C(=O)O)CC[C@]3(C)C(=CCC4[C@]56CC[C@@](O)(OC5)C(C)(C)C6CC[C@]43C)C2C1 (some centres not stated) | / | / | -3 | 0 | 0 | / | / | /
COc1ccccc1-c1ccc2c(c1)O[C@@H](CN(C)C)[C@@H](C)CN([C@@H](C)CO)S2(=O)=O | 0 | -6 | 10 | 0 | -4 | -1 | / | /
SMILES | ARNT TACC3 PPI | FN deposit inh | DENV2 CPE rescue | FGF22 binding-1 | SIRT5 inh | Xi reactivation | FGF22 binding-2 | TSA no protein | others
Cc1ccc(S(=O)(=O)N2C[C@H](O)COC[C@H]3O[C@H](CC(=O)NCc4ccc(Cl)c(Cl)c4)CC[C@@H]32)cc1 | 15 | -2 | -9 | 1.4* | 0 | 0 | 0.016[42 µM] | i | FGF22 TSA=0
C[C@H]1CN([C@@H](C)CO)S(=O)(=O)c2ccc(/C=C/c3ccccc3)cc2O[C@@H]1CN(C)C(=O)c1ccccc1 | 30 | 10 | 5 | 0 | / | -1 | / | /
CCN(CCn1cccn1)C(=O)CCc1nnc(-c2ccccc2)o1 | / | -1 | -1 | 0 | -2 | 0 | / | /
CCC(=O)N1[C@H](CO)[C@@H](c2ccccc2)[C@H]1CN(C)C(=O)CN1CCOCC1 | -2 | 1 | -6 | 1.6* | 1 | 0 | -0.027 | i
C[C@H]1CN([C@@H](C)CO)S(=O)(=O)c2ccc(C#Cc3ccc(F)cc3)cc2O[C@@H]1CN(C)C(=O)c1ccccn1 | -6 | -2 | -7 | 0 | 6 | 0 | / | /
CC(=O)N1CC(=O)N2[C@H](CO)[C@@H](c3ccc(-c4ccc(C)cc4)cc3)[C@H]2C1 | / | / | -1 | 0 | 4 | 0 | / | /
C[C@@H]1CN([C@H](C)CO)S(=O)(=O)c2ccc(C#CC3CC3)cc2O[C@H]1CN(C)C(=O)c1ccncc1 | / | / | -8 | 1.4* | 7 | -1 | 0.024 | i
C[C@H]1CN([C@@H](C)CO)C(=O)Cc2cc(NS(=O)(=O)c3cn(C)cn3)ccc2O[C@@H]1CN(C)Cc1ccc(-c2ccccc2)cc1 | / | / | 9 | 0 | -6 | -1 | / | /

Screening results deposited in PubChem by Broad Institute.
